Data taken from ChEMBL document CHEMBL4480361, “Design, synthesis, and in vitro biological evaluation of novel benzimidazole tethered allylidenehydrazinylmethylthiazole derivatives as potent inhibitors of Mycobacterium tuberculosis” (Medchemcomm, 2019).
In brackets after ≈: the same amount, converted by molar mass.

Legend:
[1] = test system: Mycobacterium tuberculosis; experiment: Antitubercular activity against auto-luminescent Mycobacterium tuberculosis H37Ra measured for 5 days by luminescence assay; format: functional; conditions: 120 h
Procedure, shortened: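 Unmarked autoluminescent H37Ra homogenised with glass beads, grown in 7H9 with 0.05% Tween 80 and 10% OADC to OD600 0.3–0.5. At 2 million RLU, diluted to 2000–4000 RLU in Tween-free 7H9. Compounds tested in 3-fold steps from […] μg mL⁻¹, with DMSO and rifampicin (10, 1, 0.1 μg mL⁻¹) controls. RLU read daily for 5 days. MIClux is the lowest concentration giving RLUdrug/RLUDMSO below 10%.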

[2] = test system: MDCK; experiment: Cytotoxicity against MDCK cells assessed as reduction in cell viability after 72 hrs by CCK-8 assay; format: cell-based; conditions: Canis lupus familiaris
[3] = test system: Mycobacterium tuberculosis; experiment: Antitubercular activity against Mycobacterium tuberculosis H37Ra measured for 5 days by resazurin dye-based assay; format: functional; conditions: 120 h

Row | SMILES | MIC90 [1] [mg/L] | IC50 [2] [mg/L] | MIC [3] [mg/L]
1 | CCN(CC)c1ccc(/C=C/C(=N/NC(N)=S)c2nc3ccccc3[nH]2)cc1 | 10 (≈ 25.5 µM) | – | –
2 | NC(=S)N/N=C(/C=C/c1ccc(Cl)c(F)c1)c1nc2ccccc2[nH]1 | 5 (≈ 13.4 µM) | 1.5 (≈ 4.01 µM) | –
3 | COc1ccc(/C=C/C(=N/NC(N)=S)c2nc3ccccc3[nH]2)cc1 | 10 (≈ 28.5 µM) | – | –
4 | NC(=S)N/N=C(/C=C/c1ccc(F)cc1)c1nc2ccccc2[nH]1 | 2.5 (≈ 7.37 µM) | 1.6 (≈ 4.71 µM) | –
5 | CCNC(=O)Nc1nc2cc(-c3cccnc3)cc(-c3ccccn3)c2[nH]1 | – | – | 0.001 (≈ 0.00279 µM)
6 | Cc1csc(N/N=C(/C=C/c2ccccc2)c2nc3ccccc3[nH]2)n1 | 4 (≈ 11.1 µM) | 2.9 (≈ 8.07 µM) | –
7 | Cc1csc(N/N=C(/C=C/c2cccc3[nH]ccc23)c2nc3ccccc3[nH]2)n1 | 10 (≈ 25.1 µM) | – | –
8 | COc1cc(OC)c(/C=C/C(=N/Nc2nc(C)cs2)c2nc3ccccc3[nH]2)c(OC)c1 | > 50 | – | –
9 | COc1cccc(/C=C/C(=N/NC(N)=S)c2nc3ccccc3[nH]2)c1OC | 5 (≈ 13.1 µM) | 3.9 (≈ 10.2 µM) | –
10 | Cc1csc(N/N=C(/C=C/c2cc(F)cc(F)c2)c2nc3ccccc3[nH]2)n1 | 10 (≈ 25.3 µM) | – | –
11 | NC(=S)N/N=C(/C=C/c1ccc(Br)cc1)c1nc2ccccc2[nH]1 | 4 (≈ 9.99 µM) | 2.6 (≈ 6.5 µM) | –
12 | NC(=S)N/N=C(/C=C/c1ccccc1)c1nc2ccccc2[nH]1 | 5 (≈ 15.6 µM) | 3.4 (≈ 10.6 µM) | –
13 | Cc1csc(N/N=C(/C=C/c2ccc(Br)cc2)c2nc3ccccc3[nH]2)n1 | 10 (≈ 22.8 µM) | – | –
14 | CCN(CC)c1ccc(/C=C/C(=N/Nc2nc(C)cs2)c2nc3ccccc3[nH]2)cc1 | 2.5 (≈ 5.81 µM) | > 30 | –
15 | Cc1csc(N/N=C(/C=C/c2ccc(F)c(C)c2)c2nc3ccccc3[nH]2)n1 | 10 (≈ 25.5 µM) | – | –
16 | Cc1ccc(/C=C/C(=N/NC(N)=S)c2nc3ccccc3[nH]2)cc1 | 5 (≈ 14.9 µM) | 3.7 (≈ 11 µM) | –
17 | COc1cc(OC)c(/C=C/C(=N/NC(N)=S)c2nc3ccccc3[nH]2)c(OC)c1 | > 50 | – | –
18 | Cc1csc(N/N=C(/C=C/c2ccc(OC(F)(F)F)cc2)c2nc3ccccc3[nH]2)n1 | 10 (≈ 22.6 µM) | – | –
19 | NC(=S)N/N=C(/C=C/c1ccc(OC(F)(F)F)cc1)c1nc2ccccc2[nH]1 | 5 (≈ 12.3 µM) | 0.34 (≈ 0.839 µM) | –
20 | Cc1csc(N/N=C(/C=C/c2ccc[nH]2)c2nc3ccccc3[nH]2)n1 | 100 (≈ 287 µM) | – | –
21 | Cc1cc(/C=C/C(=N/NC(N)=S)c2nc3ccccc3[nH]2)ccc1F | 4 (≈ 11.3 µM) | 1.6 (≈ 4.53 µM) | –
22 | Cc1csc(N/N=C(/C=C/c2ccc(Cl)c(F)c2)c2nc3ccccc3[nH]2)n1 | 10 (≈ 24.3 µM) | – | –
23 | NC(=S)N/N=C(/C=C/c1ccc[nH]1)c1nc2ccccc2[nH]1 | 100 (≈ 322 µM) | – | –
24 | COc1ccc(/C=C/C(=N/Nc2nc(C)cs2)c2nc3ccccc3[nH]2)cc1 | 10 (≈ 25.7 µM) | 1.9 (≈ 4.88 µM) | –
25 | Cc1ccc(/C=C/C(=N/Nc2nc(C)cs2)c2nc3ccccc3[nH]2)cc1 | 10 (≈ 26.8 µM) | – | –
26 | Cc1csc(N/N=C(/C=C/c2ccc(F)cc2)c2nc3ccccc3[nH]2)n1 | 5 (≈ 13.2 µM) | – | –
27 | CO[C@H]1/C=C/O[C@@]2(C)Oc3c(C)c(O)c4c(O)c(c(/C=N/N5CCN(C)CC5)c(O)c4c3C2=O)NC(=O)/C(C)=C\C=C\[C@H](C)[C@H](O)[C@@H](C)[C@@H](O)[C@@H](C)[C@H](OC(C)=O)[C@@H]1C [RIFAMPIN] | 0.25 (≈ 0.304 µM) | – | –
28 | NC(=S)N/N=C(/C=C/c1cccc2[nH]ccc12)c1nc2ccccc2[nH]1 | 5 (≈ 13.9 µM) | 0.91 (≈ 2.52 µM) | –
29 | NC(=S)N/N=C(/C=C/c1cc(F)cc(F)c1)c1nc2ccccc2[nH]1 | 5 (≈ 14 µM) | 1.6 (≈ 4.48 µM) | –
30 | COc1cccc(/C=C/C(=N/Nc2nc(C)cs2)c2nc3ccccc3[nH]2)c1OC | 10 (≈ 23.8 µM) | – | –
